Measured values reported in paper PMC10373183 (ACS Omega, 2023).
“Also recorded” adds a separate entry of the source.

Assays:
[1] = system: U937 cells; assay: CellTiter-Glo Luminescent cell viability assay; format: cell-based, human; settings: for inhibition at 25 µM / inhibition at 50 µM / inhibition at 100 µM / inhibition at 200 µM / GI50: Homo sapiens; for inhibition at 25 µM / inhibition at 50 µM / inhibition at 100 µM / inhibition at 200 µM: U-937, 72 h, read-out: percent inhibition at various concentrations of compounds (CellTiter-Glo, antiproliferative); for GI50: U-937, read-out: antiproliferative (U937) GI50; for antiproliferative activity (in words) / percent inhibition at various concentrations of compounds (CellTiter-Glo, antiproliferative): U937 cells; for antiproliferative activity (in words): CellTiter-Glo, four concentrations; for percent inhibition at various concentrations of compounds (CellTiter-Glo, antiproliferative): 72 h, Mitomycin C = 100%, DMSO = 0%
How it was run: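 U937 cells incubated 72 h with test compound at four concentrations; CellTiter-Glo reagent added at equal volume, shaken 2 min to lyse, then held 10 min at room temperature before luminescence read. Viability = RLU test × 100/RLU control, converted to percent inhibition. GI50 fitted from percent inhibition. Mitomycin C positive control; DMSO diluent as negative control.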

[2] = LDH release cytotoxicity assay; format: cell-based; settings: human, U937 cells
How it was run: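 U937 cells plated and exposed to test compound at several concentrations for 4 h at 37 °C, with Triton X-100 as positive cytotoxicity control. Plates spun 1000 RPM for 5 min. Supernatants mixed with LDH detection reagent for 10 min in the dark at room temperature, then read at OD 490 nm. LC50 fitted from percent activity.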

Compound	inhibition at 25 µM [1] [%]	inhibition at 50 µM [1] [%]	inhibition at 100 µM [1] [%]	inhibition at 200 µM [1] [%]	GI50 [1] [µM]	inhibition at 4 h, 12.5 µM [2] [%]	inhibition at 4 h, 25 µM [2] [%]	inhibition at 4 h, 50 µM [2] [%]	inhibition at 4 h, 100 µM [2] [%]	antiproliferative activity (in words) [1]	percent inhibition at various concentrations of compounds (CellTiter-Glo, antiproliferative) ([1]; 25 μM compound)	percent inhibition at various concentrations of compounds (CellTiter-Glo, antiproliferative) ([1]; 50 μM compound)	percent inhibition at various concentrations of compounds (CellTiter-Glo, antiproliferative) ([1]; 100 μM compound)	percent inhibition at various concentrations of compounds (CellTiter-Glo, antiproliferative) ([1]; 200 μM compound)
Cc1nn(C)c(C)c1S(=O)(=O)NCCc1ccc(Cl)cc1 [MR-S1-6, N-(4-Chlorophenethyl)-1,3,5-trimethyl-1H-pyrazole-4-sulfonamide]	40.5	17.9	28.4	44.2	> 200	3.3	-1.3	-2	-1.6	–	–	–	–	–
Cc1nn(C)c(C)c1S(=O)(=O)N[C@H](C)c1cccc2ccccc12 [MR-S1-15, (R)-1,3,5-Trimethyl-N-(1-(naphthalen-1-yl)ethyl)-1H-pyrazole-4-sulfonamide]	19.5	65.1	88.5	101	3	0	-1.3	-1.8	-2.7	good antiproliferative activity; also recorded: most potent	–	–	–	–
Cc1nn(C)c(C)c1S(=O)(=O)NCCc1c[nH]c2ccccc12 [MR-S1-17, N-(2-(1H-Indol-3-yl)ethyl)-1,3,5-trimethyl-1H-pyrazole-4-sulfonamide]	18.6	12.9	32.2	12.9	> 200	-0.9	-2	-2	-1.6	impotent; also recorded: less anti-proliferative activity	–	–	–	–
CCCOc1ccc(CCNS(=O)(=O)c2c(C)n[nH]c2C)cc1OCCC [MR-S1-12, N-(3,4-Dipropoxyphenethyl)-3,5-dimethyl-1H-pyrazole-4-sulfonamide]	35.9	94.9	100	99.3	3.3	-2.2	0.7	-2.7	-0.9	good antiproliferative activity; also recorded: potent	–	–	–	–
Cc1n[nH]c(C)c1S(=O)(=O)NCCc1ccc(Cl)cc1 [MR-S1-5, N-(4-Chlorophenethyl)-3,5-dimethyl-1H-pyrazole-4-sulfonamide]	48.3	44.2	61.5	78.7	16	-1.8	-2.2	-0.2	-2.7	moderate anti-proliferative activity	–	–	–	–
COc1ccc(CCNS(=O)(=O)c2c(C)n[nH]c2C)cc1OC [MR-S1-9, N-(3,4-Dimethoxyphenethyl)-3,5-dimethyl-1H-pyrazole-4-sulfonamide]	-0.5	-26.2	-21.2	2	> 200	-2.7	2.7	2.4	-2.4	impotent; also recorded: less anti-proliferative activity	–	–	–	–
N-(3,4-Bis(methoxy-d3)phenethyl-d6)-3,5-dimethyl-1H-pyrazole-4-sulfonamide [MR-S1-10]	–	–	–	–	–	–	–	–	–	less anti-proliferative activity	–8.1%	–37.5%	–39.0%	–14.5%
Cc1n[nH]c(C)c1S(=O)(=O)NCCc1ccccc1 [MR-S1-3, 3,5-Dimethyl-N-phenethyl-1H-pyrazole-4-sulfonamide]	12.7	24.5	31.8	74.8	16	-0.9	-2.4	-1.3	-1.3	moderate anti-proliferative activity	–	–	–	–
Cc1n[nH]c(C)c1S(=O)(=O)NCCc1cccc(Cl)c1 [MR-S1-7, N-(3-Chlorophenethyl)-3,5-dimethyl-1H-pyrazole-4-sulfonamide]	14.5	13.4	24.2	51.6	> 200	-2	-2.4	0.9	-3.1	–	–	–	–	–
Cc1n[nH]c(C)c1S(=O)(=O)N[C@H](C)c1cccc2ccccc12 [MR-S1-14, (R)-3,5-Dimethyl-N-(1-(naphthalen-1-yl)ethyl)-1H-pyrazole-4-sulfonamide]	27.6	32.9	68.7	98.9	9.4	-2.4	-4	-0.9	-3.1	good antiproliferative activity; also recorded: most potent	–	–	–	–
Cc1n[nH]c(C)c1S(=O)(=O)NCCc1c[nH]c2ccccc12 [MR-S1-16, N-(2-(1H-Indol-3-yl)ethyl)-3,5-dimethyl-1H-pyrazole-4-sulfonamide]	14.5	24.1	22.5	55.9	> 200	3.8	-0.9	-1.6	-1.8	–	–	–	–	–
Cc1nn(C)c(C)c1S(=O)(=O)NCCc1cccc(Cl)c1 [MR-S1-8, N-(3-Chlorophenethyl)-1,3,5-trimethyl-1H-pyrazole-4-sulfonamide]	25.1	28.4	34.6	47.4	> 200	2.9	-1.3	1.8	0.4	–	–	–	–	–
Cc1nn(C)c(C)c1S(=O)(=O)NCCC1=CCCCC1 [MR-S1-2, N-(2-(Cyclohex-1-en-1-yl)ethyl)-1,3,5-trimethyl-1H-pyrazole-4-sulfonamide]	24.8	29.3	42.2	58	> 200	-1.3	-3.6	-3.1	-5.3	–	–	–	–	–
Cc1n[nH]c(C)c1S(=O)(=O)NCCC1=CCCCC1 [MR-S1-1, N-(2-(Cyclohex-1-en-1-yl)ethyl)-3,5-dimethyl-1H-pyrazole-4-sulfonamide]	18.6	34.5	54.2	64.2	1.7	-0.9	-2.2	-0.4	-1.8	moderate anti-proliferative activity	–	–	–	–
Cc1nn(C)c(C)c1S(=O)(=O)NCCc1ccccc1 [MR-S1-4, 1,3,5-Trimethyl-N-phenethyl-1H-pyrazole-4-sulfonamide]	33	19.2	37.8	23.2	> 200	-2.9	-2.2	-0.9	-1.8	impotent; also recorded: less anti-proliferative activity	–	–	–	–
Cc1nn(C)c(C)c1S(=O)(=O)N1CCC(c2nc3ccccc3[nH]2)CC1 [MR-S1-18, 2-(1-((1,3,5-Trimethyl-1H-pyrazol-4-yl)sulfonyl)piperidin-4-yl)-1H-benzo[d]imidazole]	11.7	36.4	43.9	83.4	92.6	0.2	-1.8	0.2	-0.4	good antiproliferative activity	–	–	–	–
CCOCCn1c(C2CCN(S(=O)(=O)c3c(C)n[nH]c3C)CC2)nc2ccccc21 [MR-S1-19, 2-(1-((3,5-Dimethyl-1H-pyrazol-4-yl)sulfonyl)piperidin-4-yl)-1-(2-ethoxyethyl)-1H-benzo[d]imidazole]	-5	2.2	-1.3	18	> 200	-4.9	-1.3	-1.8	-4	impotent; also recorded: less anti-proliferative activity	–	–	–	–
